A selection: hits, their analogues and other compounds. The true share with any hit is near 4.6%.
GPR7 antag = human neuropeptides B/W receptor 1 antagonism; P48145; GPR7-expressing cells, fluorescence antagonist assay; inhibition, % at 4.4 µM; 290,000 tested, 1.1% active; AID 1861; in the data active means inhibition above about 16%, passing the limit was not always enough;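 further: cells stimulated with the agonist NPW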
Target sequence (P48145 whole entry, looked up): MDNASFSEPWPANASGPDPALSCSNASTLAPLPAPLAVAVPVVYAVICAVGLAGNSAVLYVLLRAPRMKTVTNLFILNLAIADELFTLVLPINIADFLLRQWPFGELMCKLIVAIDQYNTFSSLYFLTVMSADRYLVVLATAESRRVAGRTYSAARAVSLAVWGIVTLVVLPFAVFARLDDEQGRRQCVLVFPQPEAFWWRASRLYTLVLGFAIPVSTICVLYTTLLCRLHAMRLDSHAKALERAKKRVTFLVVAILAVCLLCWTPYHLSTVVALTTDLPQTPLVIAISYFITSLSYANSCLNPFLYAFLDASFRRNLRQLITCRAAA
OX1R antag-1 = antagonists of human orexin 1 receptor (OX1R). O43613. OX1R-expressing cells, FRET antagonist read-out. inhibition, % at 6.6 µM. 330,000 tested, 1.8% active; in the data active means inhibition mostly above about 38%, no sharp cut-off; inactive means mostly below about 40%
CHO parental Ca = counter-screen for OX1R antagonists: effect in parental CHO cells; parental CHO-K1, ATP-induced calcium, Fluo-8 fluorescence; inhibition, % at 5.6 µM; 330,000 tested, 0.63% active;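 active means inhibition above that plate's mean sample inhibition plus 3 SD, cut at about 26% in these data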
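Test system: untransfected parental CHO cell line; also added: ATP stimulus; dosing: 5.6 µM, single dose; signal: calcium-sensitive Fluo-8 fluorescence; measure: percent inhibition of ATP-evoked calcium rise, normalized to controls; benchmarks: low control ATP plus DMSO, high control DMSO only; replication: one well per compound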
TAAR1 agonist = human TAAR1 agonism | Q96RJ0 | CHO RD-HGA16 TAAR1, Fluo-8 calcium fluorescence; vehicle wells 0%, saturating PEA agonist 100% | activation, % at 3 µM | 360,000 tested, 0.99% active | AID 624467;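 active means activation above the mean activation of all test compounds in the run plus 3 SD, cut at about 38% in these data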
Target sequence (Q96RJ0 whole entry, looked up): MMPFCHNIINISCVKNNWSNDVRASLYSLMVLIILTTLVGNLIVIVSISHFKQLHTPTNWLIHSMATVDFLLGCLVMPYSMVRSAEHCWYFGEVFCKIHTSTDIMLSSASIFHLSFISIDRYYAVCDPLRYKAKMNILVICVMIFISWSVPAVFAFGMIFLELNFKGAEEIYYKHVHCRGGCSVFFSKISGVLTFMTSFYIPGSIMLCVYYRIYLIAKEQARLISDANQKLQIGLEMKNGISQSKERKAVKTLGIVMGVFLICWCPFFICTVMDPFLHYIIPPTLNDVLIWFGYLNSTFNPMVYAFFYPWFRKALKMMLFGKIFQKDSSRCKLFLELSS
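Benchmarks: low control DMSO, high control PEA (EC100); System: CHO RD-HGA16 cells carrying human TAAR1 plus Gα16; Detection: Fluo-8 fluorescence, 5 s baseline then 140 s kinetic read; Schedule: 17-24 h plating, Fluo-8 75 min 37 °C, 30 min RT; Read-out basis: % activation from peak over basal fluorescence ratio, DMSO-to-PEA scaled.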
OX1R antag-2 = antagonists of human orexin 1 receptor; O43613; CHO/OX1R cells, Fluo-8 calcium fluorescence, orexin A; inhibition, % at 5 µM; 330,000 tested, 0.43% active; AID 434989;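 active means inhibition above its plate's threshold, mean inhibition of all tested compounds on the plate plus 3 SD, cut at about 37% in these data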
TAAR1 antag = antagonists of human TAAR1. Q96RJ0. CHO RD-HGA16 TAAR1, Fluo-8 calcium fluorescence, antagonist. inhibition, % at 3 µM. 360,000 tested, 1.5% active;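 active means inhibition above a per-plate cutoff, the mean inhibition of test compounds on that plate plus 3 SD, cut at about 49% in these data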
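Material: RD-HGA16 CHO cells with stable hTAAR1 and Gα16; Dosing: single nominal final test compound concentration of 3 µM; Schedule: seeding 17-24 h prior, 75-min 37 °C, 30-min RT dye loading; Detection: kinetic Fluo-8 calcium fluorescence measurement; Measure: % inhibition from peak post-agonist over basal fluorescence ratio; Benchmarks: vehicle and agonist controls.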
GPR7 antag cf = human GPR7 antagonism, confirmation assay | AID 1952 | inhibition, % at 4.4 µM | shares compounds with GPR7 antag | GPR7-expressing cells, calcium fluorescence antagonist mode | 2,400 tested, 52% active; in the data active means inhibition above about 24%;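 further: stimulated with the GPR7 agonist NPW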
MCHR1 antag = MCHR1 (human) antagonism in GPR7 counter-screen; shares compounds with GPR7 antag; MCHR1-expressing cells, fluorescence antagonist assay; inhibition, % at 4.4 µM; 2,400 tested, 62% active; in the data active means inhibition above about 22%
Of the large screens only hits and unclear results are named; the others gave an inactive call (follow-up assays come after a bar, where shown).

c1ccc(COc2ccc(Nc3ncnc4nc[nH]c34)cc2)cc1	GPR7 antag 33.8, TAAR1 antag 56.0 | GPR7 antag cf inactive | MCHR1 antag 22.5
COc1ccccc1C1(O)CCN(CC(=O)Nc2c(C)nn(C)c2C)CC1	GPR7 antag 27 | GPR7 antag cf inactive | MCHR1 antag inactive
CCOc1ccc(-n2c(SCc3nc(-c4ccc(C)cc4)no3)nnc2-c2ccncc2)cc1	GPR7 antag 36.7 | GPR7 antag cf 29.0 | MCHR1 antag 31.4
COC(=O)c1ccccc1S(=O)(=O)NC(=O)[C@H]1O[C@@H](n2ccc(=O)[nH]c2=O)[C@H](O)[C@@H]1O	none (no result: GPR7 antag, OX1R antag-1, CHO parental Ca, OX1R antag-2)
CC(NCCC(c1ccccc1)c1ccccc1)c1ccccc1 (centres undefined)	GPR7 antag 28.1 | GPR7 antag cf 50.8 | MCHR1 antag 54.6
O=C(NCc1ccccc1F)C1CCCN(C(=O)Nc2ccc(F)cc2)C1 (centres undefined)	none
CC1Cc2cc(S(=O)(=O)N3CCCC(C(=O)N4CCCCC4)C3)ccc2N1C(=O)C1CC1 (centres undefined)	GPR7 antag 27.9 | GPR7 antag cf inactive | MCHR1 antag 24.0
COc1ccccc1N(C(=O)c1ccco1)C(C(=O)NC1CCCCC1)c1cc(OC)c(OC)c(OC)c1 (centres undefined)	GPR7 antag 33.5, OX1R antag-1 41.7 | GPR7 antag cf 37.1 | MCHR1 antag inactive
COc1cccc2sc(NNC(=O)COc3ccccc3)nc12	none
O=[N+]([O-])c1ccc2nc(-c3ccccc3[N+](=O)[O-])[nH]c2c1	GPR7 antag 25.0 | GPR7 antag cf inactive | MCHR1 antag inactive
CCOc1ccc(S(=O)(=O)Nc2nc3ccccc3nc2-n2ccc(=NC(=O)c3ccccc3C)cc2)cc1	GPR7 antag 23 | GPR7 antag cf inactive | MCHR1 antag inactive
O=C(Cn1cc(C(F)(F)F)ccc1=O)N/N=C/c1ccccc1	none
COc1ccc(-c2c(C(=O)c3ccccc3)[nH]c(N)c2C(=O)NCCc2c[nH]c3ccccc23)cc1	none (no result: GPR7 antag, OX1R antag-1, CHO parental Ca, OX1R antag-2)
CCN(CC)CCn1c(=N)n(CC(O)COc2ccccc2)c2ccccc21 (centres undefined)	GPR7 antag 28.6 | GPR7 antag cf inactive | MCHR1 antag inactive
COc1ccccc1N(C(=O)CNC(=O)c1ccco1)C(C(=O)NC1CCCC1)c1ccco1 (centres undefined)	GPR7 antag 24.4 | GPR7 antag cf inactive | MCHR1 antag inactive
CCCCOc1ccc(C(C)NC(=O)C2CCCN(S(=O)(=O)CCC)C2)cc1 (centres undefined)	none
O=C(c1ccco1)N1CCN(S(=O)(=O)c2ccc(Br)s2)CC1	GPR7 antag 47 | GPR7 antag cf inactive | MCHR1 antag inactive
Cc1cc2nc(N3CCN(C(=O)c4ccco4)CC3)sc2cc1C	none (no result: GPR7 antag)
Cc1nnc(NC(=O)CSc2nc3ccccc3o2)s1	none
O=C(O)C1C2C=CC(C2)C1C(=O)NCc1ccccn1 (centres undefined)	none (no result: TAAR1 agonist, TAAR1 antag)
Cc1cccc(CN2CCNC2=O)c1	GPR7 antag 21.0 | GPR7 antag cf inactive | MCHR1 antag inactive
COc1ccccc1CNC(=O)CSc1nc(-c2ccccc2)cn1N	GPR7 antag 27.1, OX1R antag-1 73.1 | GPR7 antag cf inactive | MCHR1 antag inactive
CC1CN/C(=C\C(=O)c2ccccc2)C(=O)N1 (centres undefined)	GPR7 antag 30 | GPR7 antag cf inactive | MCHR1 antag inactive
CCc1ccc(NC(=O)C/C(C)=N/NC(=O)COc2ccc(C)cc2Br)cc1	GPR7 antag 42.0 | GPR7 antag cf inactive | MCHR1 antag inactive
Cc1ccc([C@H]2N[C@]3(CCCN(Cc4ccc(C(F)(F)F)cc4)C3=O)[C@H]3C(=O)N(C)C(=O)[C@@H]23)cc1	none (no result: GPR7 antag, OX1R antag-1, CHO parental Ca, OX1R antag-2)
O=C(C1CCCCC1)N1CCN=C1SCc1cccc([N+](=O)[O-])c1	GPR7 antag 48.0 | GPR7 antag cf inactive | MCHR1 antag inactive
Cc1ccc(-c2csc(NC(=O)c3ccc(Br)cc3)c2C(=O)O)cc1	GPR7 antag 40 | GPR7 antag cf 62 | MCHR1 antag 46
Cc1ccccc1OCCCCc1c(C)n[nH]c1C	none
O=C(CSCc1ccccc1)Nc1ccc2c(c1)C(=O)NC2=O	GPR7 antag 24 | GPR7 antag cf 35 | MCHR1 antag 34
CC(=O)c1ccc(N2CCN(c3ncccn3)CC2)c([N+](=O)[O-])c1	GPR7 antag 34.5 | GPR7 antag cf inactive | MCHR1 antag inactive
CC1CCCN(S(=O)(=O)c2ccc(S(=O)(=O)NC(C)c3cccs3)cc2)C1 (centres undefined)	GPR7 antag 47.9 | GPR7 antag cf 53.2 | MCHR1 antag 31.9
Cc1c(O)nc2ccccn2c1=O	none
Cc1ccc(CN(c2ccc(C(=O)N3CCc4ccccc4C3)cc2)S(C)(=O)=O)cc1	GPR7 antag 33.3 | GPR7 antag cf 31.6 | MCHR1 antag 47.4
Cc1c(NC(=O)CN2C(=O)c3ccccc3C2=O)c(=O)n(-c2ccccc2)n1C	none
O=C(COC(=O)c1cc([N+](=O)[O-])ccc1N1CCOCC1)NC1CCS(=O)(=O)C1 (centres undefined)	none (no result: GPR7 antag)
O=C1CC2(CCCC2)C(=O)N1CN1CCN(S(=O)(=O)c2cc(F)ccc2F)CC1	none (no result: GPR7 antag, OX1R antag-1, CHO parental Ca, OX1R antag-2)
COC(=O)c1cnc(Nc2nc(C(N)COCc3ccccc3)cs2)nc1C(F)(F)F (centres undefined)	none (no result: GPR7 antag, OX1R antag-1, CHO parental Ca, OX1R antag-2)
c1ccc(-c2nnc(-c3ccccc3)nn2)cc1	none
COc1cc(NCCCC(C)N)c2ncccc2c1 (centres undefined)	none (no result: OX1R antag-1, CHO parental Ca, OX1R antag-2)
CC(=O)N1CN(C2CCCC2)Cc2c1sc1c2CCCC1	GPR7 antag 24 | GPR7 antag cf inactive | MCHR1 antag inactive
Clc1ccc(-c2nnc(SCc3nc(-c4ccccc4)no3)o2)cc1	none
Cc1noc(C)c1COC(=O)c1ccc2c(c1)OCO2	none
COc1cccc(C(c2nnnn2Cc2ccco2)N2CCN(c3cccc(C)c3C)CC2)c1OC (centres undefined)	GPR7 antag 22.5 | GPR7 antag cf inactive | MCHR1 antag 60.4
CCCc1cnc(NCCNCC(O)COc2ccc(Cl)c(Cl)c2)nc1 (centres undefined)	GPR7 antag 22.5 | GPR7 antag cf 31.4 | MCHR1 antag 51.8
COc1cc(C(=O)OCC(=O)c2c[nH]c3ccccc23)ccc1OCC(=O)N1CCOCC1	none
Cc1cc(OCC(=O)Nc2ccncc2)ccc1Br	GPR7 antag 23, CHO parental Ca 41, OX1R antag-2 48 | GPR7 antag cf 36 | MCHR1 antag 50

Source: PubChem BioAssay
